Bioassay records deposited in PubChem BioAssay by Sanford-Burnham Center for Chemical Genomics.
iPSC survival up = hiPSC single-cell survival enhancement; AID 602274; actives 0.044% (n = 360,000); ATPlite luminescence; 100% = ROCK inhibitor wells, 0% = DMSO; survival enhancement, % at 20 µM; in the data active means survival enhancement above about 18%;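 further: cells exposed to compounds for 16 hours before the ATP read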
beta cell repl = inducers of beta-cell replication in MIN6 cells | AID 2380 | MIN6 cells proliferation, ATPlite luminescence, 48 h; cells starved in 0.2% serum; 100% = growth in 10% serum | actives 0.29% (n = 330,000) | proliferation, % at 10 µM;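 active means compounds whose signal lies at least 3.5 SD above the mean of all wells on their plate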;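 further: 0% = DMSO-treated cells in low-serum medium and 100% = 10% serum control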
PPC-1+TRAIL kill = PPC-1 cancer cell killing with TRAIL present; PPC-1 cells + TRAIL, ATPLite viability luminescence; cell killing (% activity), % at 4 µM or 5 µM; actives 0.41% (n = 220,000);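 active means cell killing above 50% in the first pass at 4 µM, then a duplicate retest at 5 µM averaging 50% or more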;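 further: plate controls were cells with TRAIL plus DMSO for no effect and medium-only wells lacking cells for full effect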
C8 TRAIL sens = caspase-8 TRAIL sensitization; NB7+C8 cells + TRAIL, ATPlite viability luminescence; inhibition (viability loss, TRAIL sensitization), % at 10 µM; actives 1% (n = 360,000);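 active means compounds causing at least 50% loss of cell viability in the single-dose screen, relative to plate controls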
FLuc inh counter = Photinus pyralis luciferase inhibition counter-screen. actives 1.5% (n = 200,000). ATPLite firefly luciferase biochemical luminescence, 10 min. AID 1006. inhibition, % at 10 µM. P08659;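 active means inhibition above about 50% when tested at 10 µM, limit read from the data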
Target sequence (P08659 whole entry, looked up): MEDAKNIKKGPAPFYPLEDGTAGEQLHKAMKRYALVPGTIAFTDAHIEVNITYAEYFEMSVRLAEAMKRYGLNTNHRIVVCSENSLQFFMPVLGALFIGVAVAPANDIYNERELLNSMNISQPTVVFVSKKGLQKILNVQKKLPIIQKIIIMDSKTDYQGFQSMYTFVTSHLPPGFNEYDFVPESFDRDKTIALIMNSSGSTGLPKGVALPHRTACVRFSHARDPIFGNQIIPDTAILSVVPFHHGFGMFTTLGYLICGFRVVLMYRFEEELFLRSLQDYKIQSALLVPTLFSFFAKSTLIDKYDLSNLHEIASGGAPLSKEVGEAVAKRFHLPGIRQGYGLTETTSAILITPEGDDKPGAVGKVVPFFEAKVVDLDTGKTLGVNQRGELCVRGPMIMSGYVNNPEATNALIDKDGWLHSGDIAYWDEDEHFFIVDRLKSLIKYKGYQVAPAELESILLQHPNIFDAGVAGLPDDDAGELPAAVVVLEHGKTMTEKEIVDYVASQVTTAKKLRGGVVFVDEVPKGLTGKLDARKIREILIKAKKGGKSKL
FLuc stim CS = firefly luciferase counter-screen for stimulation assays | P08659 | ATPlite luciferase biochemical, luminescence, 10 min; 0 = ATP-free wells, 1 = DMSO control | activation factor at 10 µM | 200,000 tested, under 10 active;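 active means luciferase activation factor, scaled between plate controls, of at least 2 with compound at 10 µM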
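Assay system: Luciferase/luciferin reagent mix; Medium: PBS as buffer for the ATP substrate; Dosing: test compounds dosed from 2 mM stocks in 100% DMSO; Times: 10 min, room temperature; Signal: luminescence from luciferase reaction; Read-out: luciferase activation; Controls: No-ATP low control, compound-free enzyme-plus-ATP high control.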
PPC-1 tox = PPC-1 cell cytotoxicity | PPC-1 viability, ATPlite luminescence, overnight | cytotoxicity, % at 5 µM | actives 50% (n = 1,200) | shares compounds with PPC-1+TRAIL kill;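 active means reconfirmed compounds whose average cytotoxicity reaches 50% or more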;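 further: 0% = DMSO-treated cells and 100% = wells holding medium but no cells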
* marks the source's active call; other numbers are inactive results; · = no result shown. Compounds with a hit are over-represented: about 1.8% of the library has one in this group of screens.

SMILES	iPSC survival up	beta cell repl	PPC-1+TRAIL kill	C8 TRAIL sens	FLuc inh counter	FLuc stim CS	PPC-1 tox
O=C(Nc1ccccc1Cl)c1ccc(Cl)cc1Cl	1.0	4.0	26.5	0.0	7.2	0.9	·
CC1=C(C(=O)Nc2cccc(C(=O)N3CCN(c4cccc(C(F)(F)F)c4)CC3)c2)SCCO1	-0.5	-5.2	·	12.1	·	·	·
CCCc1ccc(-c2cc(C(=O)N/N=C/c3ccc([N+](=O)[O-])o3)c3ccccc3n2)cc1	-5.8	-3.4	76.7*	86.2*	93.5*	0.1	76.2*
CCn1c2ccccc2c2cc(NC(=O)N3CCOCC3)ccc21	12.1	-1.1	10.4	-13.8	4.2	1	3.6
O=C(Nc1nccs1)c1cnccn1	-1.3	-1.7	8.2	-1.7	-5.4	1.1	7.6
COc1cc(Br)c(S(=O)(=O)Nc2c(C)n(C)n(-c3ccccc3)c2=O)cc1OC	-1.6	4.3	5.2	-4.9	-7.4	1.1	5.5
CCN(CC)CCCNc1nc2cc(OC)c(OC)cc2c2nc(-c3ccccc3)nn12	-6.4	-6.1	26.1	10.7	-4.0	1	22.0
Cc1ccc(NC(=O)COC(=O)C2(CC(=O)NC(C)C)CCCC2)cc1C	1.4	-2.0	·	-1.9	·	·	·
COc1cccc(CN2CC(C(=O)NCc3ncc(C)[nH]3)CCC2=O)c1 (centres undefined)	0.0	5.0	·	9.4	·	·	·
COc1ccc(-c2cc(C(=O)NC3=NCCS3)c3ccccc3n2)cc1OC	3.2	-4.0	11.9	7.1	19.9	0.8	·
Cc1ccc(C2CC(c3cccs3)=NN2C(=O)CSC2=NCCS2)cc1 (centres undefined)	0.1	-5.7	·	3.7	·	·	·
NC(=O)c1ccccc1NC(=O)COc1ccc(Cl)cc1	0.3	-2.3	-0.2	1.0	·	·	·
CSCCC(C)N1CCC(Oc2ccc(C(=O)N3CCCC3)cc2)CC1 (centres undefined)	-0.1	-1.3	·	-5.2	·	·	·
NC(=S)n1[nH]c(-c2ccc([N+](=O)[O-])cc2)c(N=Nc2ccccc2[N+](=O)[O-])c1=O	-0.8	·	12.8	4.2	-7.6	1.1	·
O=c1[nH]c2ccccc2nc1C(Cl)c1ccccc1 (centres undefined)	·	-1.3	1.2	·	-7.0	1.1	4.5
COc1ccc(OC)c(CCNC(=O)c2ccc(CS(=O)(=O)c3ccc(Br)cc3)o2)c1	-0.4	1.7	19.2	-2.4	-5.6	1.1	·
CCCCNC(=O)C[C@@H]1C[C@@]2(C(=O)OC)CCCCC=C2N(Cc2cccc3ccccc23)C1=O	0.5	·	·	15.3	·	·	·
Cc1ccc2nc(-c3ccc(N)cc3)sc2c1	-0.6	-3.8	80.8*	83.5*	·	·	81.6*
Clc1ccc(/C=C/c2nc3ccccc3[nH]2)c(Cl)c1	-3.1	-5.9	94.2*	87.1*	96.5*	0	94.7*
Cc1ccc(-n2[nH]c(=O)c(-c3ccccn3)c2C)cc1	-2.9	-3.4	46.4	60.7*	79.1*	0.2	50.9*
COc1ccc(C(=O)N2CCNC(=O)C2)cc1S(=O)(=O)Nc1ccc(Br)cc1	-0.2	-3.2	·	-10.1	·	·	·
O=C(Nc1nccs1)c1ccc(-c2ccc(Cl)cc2)o1	-0.7	-5.2	59.5*	80.5*	85.4*	0.1	60.9*
C#CC(=O)N(c1ccc(OC)c(OC)c1)C(C(=O)NC1CCCC1)c1cccs1 (centres undefined)	-3.2	-4.8	98.5*	90.3*	-7.6	1.1	98.2*
CN(CC(=O)Nc1cccnc1)S(=O)(=O)c1ccc(Br)cc1	0.1	-0.2	·	-6.3	·	·	·
COc1cccc(CNC(=O)CCC(=O)N2CCOCC2)c1	-0.3	5.3	·	6.4	·	·	·
SMILES	iPSC survival up	beta cell repl	PPC-1+TRAIL kill	C8 TRAIL sens	FLuc inh counter	FLuc stim CS	PPC-1 tox
Cc1cc(C)c2nc(-n3nc(C)cc3N)cc(C)c2c1	0.4	-1.1	-8.5	9.8	14.9	0.9	·
Cc1cc(-n2[nH]c(C)c(C)c2=O)nc(-c2ccccc2O)n1	-0.8	-2.8	11.8	12.7	-6.5	1.1	8.0
Cc1ccc(NC(=O)c2ccco2)cc1C	-3.0	-0.7	22.0	14.9	49.9	0.5	·
CCOC(=O)c1ccc(Nc2cc(C)nc(C)c2C(=O)OCC)cc1	1.2	-1.0	3.9	11.2	-4.0	1	-1.6
O=C(/C=C/c1cccs1)c1ccc(N2CCOCC2)cc1	-4.6	-6.1	63.5*	76.2*	96.3*	0	65.3*
CCOc1ccc(-c2noc(-c3cccnc3)n2)cc1OCC	0.0	3.0	11.5	-4.2	·	·	·
COc1ccc(OCC(=O)N/N=C/C=C/c2ccccc2)cc1	-3.5	-2.6	38.7	54.5*	80.6*	0.2	39.6
COc1ccc(CC(=O)N(Cc2ccccc2)C(C)C)cc1	-0.8	-1.9	·	-29.5	·	·	·
CN=c1scc(C)n1/N=C/c1ccc(O)cc1O	-2.9	-3.7	70.8*	67.5*	80.7*	0.2	71.3*
Cc1ccc2c(c1)sc(=NC(=O)c1cccs1)n2C	-0.4	-5.7	88.3*	91.4*	94.6*	0.1	84.9*
O=C(Nc1nc2cc3c(cc2s1)OCO3)c1cccc(N2C(=O)CCC2=O)c1	-1.0	-4.9	49.2	56.0*	·	·	58.4*
S=C(c1ccc(-c2ccccc2Cl)o1)N1CCCCC1	-1.5	-2.5	1.3	30.8	48.6	0.5	·
O=C(CSc1ncnc2nc[nH]c12)c1ccccc1	-2.5	-0.4	5.0	24.4	3.8	1	·
Cc1csc(NC(=O)c2oc3ccccc3c2C)n1	0.3	-5.4	·	14.5	·	·	·
CC(C)CO/C(=N/S(=O)(=O)c1ccccc1)c1ccccc1	3.8	-3.2	-13.0	-1.6	-10.2	1.1	11.2
Cc1cc(NC(=O)c2cccc(Cl)c2)n[nH]1	0.0	-1.0	·	16.7	·	·	·
CCC(=O)Nc1cnc(NC(=O)c2cccc(F)c2)cc1C	-1.4	0.4	-1.8	2.7	16.5	0.8	11.8
Cc1ccn(CC(=O)N/N=C/c2cc([N+](=O)[O-])ccc2O)n1	-1.3	0.0	21.2	25.6	-4.4	1	·
O=C(CSc1cccs1)Nc1ccc(Cl)cc1	-0.7	-0.7	12.8	-8.1	·	·	·
COc1ccc(CC(=O)Nc2ccc(-c3nnc(-c4ccccc4)o3)cc2)cc1OC	-1.9	1.4	3.5	-3.1	-0.6	1	·
N#Cc1c(N2C(=O)Nc3ccccc3N2O)sc2c1CCCC2	0.0	0.0	-3.1	15.0	49.9	0.5	·
Nc1nc(SCC(=O)Nc2ccc3c(c2)OCO3)n[nH]1	0.3	-0.3	19.5	3.8	-3.3	1	·
CC(=NC1CCCCC1)c1ccc(O)cc1O	-0.1	·	·	-0.3	·	·	·
